Measured values reported in ChEMBL document CHEMBL1130340, “Semisynthetic derivatives of purpuromycin as potential topical agents for vaginal infections” (1997).
Converted amounts (≈) assume the structure as drawn.

Assays:
[1] = tested on: Trichomonas vaginalis; experiment: Antimicrobial activity against Trichomonas vaginalis; format: functional
In short: (§1)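 Broth microdilution in Trichomonas Culture Medium Base plus 10% horse serum; about 10^5 cells/mL; 48 h at 37 °C under N2-CO2-H2; MIC read by microscopy for viable (motile) protozoa.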

[2] = tested on: Proteus vulgaris; experiment: In vitro antimicrobial activity against Proteus vulgaris ATCC881; format: functional
In short: (§2)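 Broth microdilution MIC in Oxoid Iso-Sensitest broth; inoculum about 10^4 cfu/mL; 37 °C for 20–24 h.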

[3] = tested on: Cutibacterium acnes; experiment: In vitro antimicrobial activity against Propionibacterium acnes ATCC 6919; format: functional
In short: (§3)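 Anaerobe MIC by broth microdilution in Wilkins-Chalgren broth; inoculum 5 × 10^5 cfu/mL; 37 °C.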

[4] = tested on: Pseudomonas aeruginosa; experiment: In vitro antimicrobial activity against Pseudomonas aeruginosa ATCC 10145; format: functional; in short: as §2
[5] = tested on: Escherichia coli; experiment: In vitro antimicrobial activity against Escherichia coli L47; format: functional; in short: as §2
[6] = tested on: Staphylococcus aureus; experiment: In vitro antimicrobial activity against Staphylococcus aureus L165; format: functional; in short: as §2
[7] = tested on: Staphylococcus aureus; experiment: In vitro antimicrobial activity against Staphylococcus aureus L165 30% bovine serum; format: functional
In short: (§4)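 Broth microdilution MIC against S. aureus L165 in Iso-Sensitest broth, 37 °C, 20–24 h.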

[8] = tested on: Staphylococcus aureus; experiment: In viro antimicrobial activity against Staphylococcus aureus L165 10 x e+6 cfu/ml; format: functional; in short: as §4
[9] = tested on: Candida albicans; experiment: In vitro antimicrobial activity against Candida albicans L145; format: functional
In short: (§5)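 Candida: broth microdilution MIC in phosphate-buffered Yeast Nitrogen Base broth with glucose (1% w/v) and L-asparagine (0.15% w/v); inoculum about 10^4 cfu/mL; 37 °C, 20–24 h.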

[10] = tested on: Staphylococcus haemolyticus; experiment: In vitro antimicrobial activity against Staphylococcus haemolyticus L602; format: functional; in short: as §2
[11] = tested on: Streptococcus pneumoniae; experiment: In vitro antimicrobial activity against Streptococcus pneumoniae L44; format: functional
In short: (§6)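 Streptococci: broth microdilution MIC in Todd Hewitt broth; inoculum about 10^4 cfu/mL; 37 °C, 20–24 h.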

[12] = tested on: Bacteroides fragilis; experiment: In vitro antimicrobial activity against Bacteroides fragilis ATCC 25285; format: functional; in short: as §3
[13] = tested on: Trichophyton benhamiae; experiment: In vitro antimicrobial activity against Trichophyton mentagrophytes L364; format: functional, Arthroderma benhamiae
In short: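 Broth microdilution MIC in YM broth; inoculum 1% (v/v) suspension of mycelia and conidia; 30 °C for 72 h.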

[14] = tested on: Streptococcus pyogenes; experiment: In vitro antimicrobial activity against Streptococcus pyogenes L49; format: functional; in short: as §6
[15] = tested on: Staphylococcus epidermidis; experiment: In vitro antimicrobial activity against Staphylococcus epidermidis ATCC 12228; format: functional; in short: as §2
[16] = tested on: Staphylococcus aureus; experiment: In vitro antimicrobial activity against Staphylococcus aureus L1 65 30% bovine serum; format: functional; in short: as §4
[17] = tested on: Enterococcus faecalis; experiment: In vitro antimicrobial activity against Enterococcus faecalis ATCC 7080; format: functional; in short: as §2
[18] = tested on: Haemophilus influenzae; experiment: In vitro antimicrobial activity against Haemophilus influenza ATCC 19418; format: functional
In short: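 Broth microdilution MIC in Brain Heart Infusion broth plus 1% (v/v) supplement C; inoculum about 10^4 cfu/mL; 37 °C.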

[19] = tested on: Neisseria gonorrhoeae; experiment: In vitro antimicrobial activity against Neisseria gonorrhoeae L997; format: functional
In short: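 Broth microdilution MIC in GC Base broth plus 1% (v/v) IsoVitaleX; inoculum about 10^4 cfu/mL; 37 °C.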

[20] = tested on: Candida albicans; experiment: In vitro antimicrobial activity against Candida albicans (24); format: functional; in short: as §5
[21] = tested on: Gardnerella vaginalis; experiment: In vitro antimicrobial activity against Gardnerella vaginalis (MIC50); format: functional
In short: (§7)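 Agar dilution MIC in Casman medium with 5% (v/v) whole and 0.15% (v/v) lysed rabbit blood; inoculum about 10^5 cfu; 48 h at 37 °C under N2-CO2-H2 (80:10:10).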

[22] = tested on: Candida; experiment: Minimum inhibition concentration for 50% inhibition against Candida species; format: functional; in short: as §5
[23] = tested on: Nakaseomyces glabratus; experiment: In vitro antimicrobial activity against Candida glabrata (1)1; format: functional; in short: as §5
[24] = tested on: Candida tropicalis; experiment: In vitro antimicrobial activity against Candida tropicalis (2); format: functional; in short: as §5
[25] = tested on: Candida; experiment: Minimum inhibition concentration for 90% inhibition against Candida species; format: functional; in short: as §5
[26] = tested on: Gardnerella vaginalis; experiment: In vitro antimicrobial activity against Gardnerella vaginalis (MIC90); format: functional; in short: as §7
[27] = tested on: Trichomonas vaginalis; experiment: In vitro antimicrobial activity against Trichomonas vaginalis; format: functional; in short: as §1
[28] = tested on: Nakaseomyces glabratus; experiment: In vitro antimicrobial activity against Candida glabrata (1); format: functional; in short: as §5
[29] = tested on: Candida tropicalis; experiment: In vitro antimicrobial activity against Candida tropicalis; format: functional; in short: as §5

Compound | MIC [2] [µg/mL] | MIC [3] [µg/mL] | MIC [4] [µg/mL] | MIC [5] [µg/mL] | MIC [6] [µg/mL] | MIC [8] [µg/mL] | MIC [9] [µg/mL] | MIC [10] [µg/mL] | MIC [11] [µg/mL] | MIC [12] [µg/mL] | MIC [14] [µg/mL] | MIC [15] [µg/mL] | MIC [16] [µg/mL] | MIC [17] [µg/mL] | MIC [18] [µg/mL] | MIC [19] [µg/mL] | further results
Cc1ncc([N+](=O)[O-])n1CCO [METRONIDAZOLE] | – | – | – | – | – | – | – | – | – | – | – | – | – | – | – | – | MIC [1]: 0.25 µg/mL (≈ 1.46 µM)
COC(=O)c1cc2cc3c(c(O)c2c(=O)o1)OC1(CC2=C(O1)C(=O)c1c(O)c(NCCN(C)C)cc(O)c1C2=O)CC3O (centres undefined) | 128 (≈ 215 µM) | 0.06 (≈ 0.101 µM) | 128 (≈ 215 µM) | 16 (≈ 26.9 µM) | 0.13 (≈ 0.219 µM) | 0.13 (≈ 0.219 µM) | 64 (≈ 108 µM) | 0.5 (≈ 0.841 µM) | 0.06 (≈ 0.101 µM) | 0.5 (≈ 0.841 µM) | – | – | – | – | – | – | MIC [7]: 0.25 µg/mL (≈ 0.421 µM); MIC [13]: 128 µg/mL (≈ 215 µM)
COC(=O)c1cc2cc3c(c(O)c2c(=O)o1)OC1(CC2=C(O1)C(=O)c1c(O)c(NCC(F)(F)F)cc(O)c1C2=O)CC3O (centres undefined) | > 128 | 0.008 (≈ 0.0132 µM) | > 128 | > 128 | 0.016 (≈ 0.0264 µM) | 0.03 (≈ 0.0496 µM) | 8 (≈ 13.2 µM) | 0.016 (≈ 0.0264 µM) | 0.06 (≈ 0.0991 µM) | 0.06 (≈ 0.0991 µM) | 0.13 (≈ 0.215 µM) | 0.016 (≈ 0.0264 µM) | 2 (≈ 3.3 µM) | 0.03 (≈ 0.0496 µM) | 0.06 (≈ 0.0991 µM) | 0.06 (≈ 0.0991 µM) | –
COC(=O)c1cc2cc3c(c(O)c2c(=O)o1)OC1(CC2=C(O1)C(=O)c1c(O)c(NCCNC(=O)OC(C)(C)C)cc(O)c1C2=O)CC3O (centres undefined) | > 128 | 0.016 (≈ 0.024 µM) | > 128 | > 128 | 0.13 (≈ 0.195 µM) | 0.13 (≈ 0.195 µM) | > 128 | 0.06 (≈ 0.09 µM) | 0.06 (≈ 0.09 µM) | 0.5 (≈ 0.75 µM) | 0.13 (≈ 0.195 µM) | 0.06 (≈ 0.09 µM) | 2 (≈ 3 µM) | 0.13 (≈ 0.195 µM) | 1 (≈ 1.5 µM) | 0.13 (≈ 0.195 µM) | –
CCNc1cc(O)c2c(c1O)C(=O)C1=C(CC3(CC(O)c4cc5cc(C(=O)OC)oc(=O)c5c(O)c4O3)O1)C2=O (centres undefined) | > 128 | 0.06 (≈ 0.109 µM) | > 128 | > 128 | 0.06 (≈ 0.109 µM) | 0.06 (≈ 0.109 µM) | 2 (≈ 3.63 µM) | 0.06 (≈ 0.109 µM) | 0.06 (≈ 0.109 µM) | 0.06 (≈ 0.109 µM) | 0.06 (≈ 0.109 µM) | 0.06 (≈ 0.109 µM) | 1 (≈ 1.81 µM) | 0.06 (≈ 0.109 µM) | 0.06 (≈ 0.109 µM) | 0.06 (≈ 0.109 µM) | MIC [20]: 0.25 µg/mL (≈ 0.453 µM); MIC50 [21]: 2 µg/mL (≈ 3.63 µM); MIC50 [22]: 2 µg/mL (≈ 3.63 µM); MIC [23]: 32 µg/mL (≈ 58 µM); MIC [24]: 64 µg/mL (≈ 116 µM); MIC90 [25]: 4 µg/mL (≈ 7.25 µM); MIC90 [26]: 2 µg/mL (≈ 3.63 µM); MIC [27]: 8 µg/mL (≈ 14.5 µM)
COC(=O)c1cc2cc3c(c(O)c2c(=O)o1)OC1(CC2=C(O1)C(=O)c1c(O)c(N)cc(O)c1C2=O)CC3O (centres undefined) | > 128 | 0.008 (≈ 0.0153 µM) | > 128 | > 128 | 0.03 (≈ 0.0573 µM) | 0.06 (≈ 0.115 µM) | 32 (≈ 61.1 µM) | 0.06 (≈ 0.115 µM) | 0.016 (≈ 0.0306 µM) | 0.06 (≈ 0.115 µM) | 0.03 (≈ 0.0573 µM) | 0.03 (≈ 0.0573 µM) | 1 (≈ 1.91 µM) | 0.06 (≈ 0.115 µM) | 0.06 (≈ 0.115 µM) | 0.03 (≈ 0.0573 µM) | MIC [1]: 0.5 µg/mL (≈ 0.955 µM); MIC [20]: 2 µg/mL (≈ 3.82 µM); MIC50 [21]: 0.06 µg/mL (≈ 0.115 µM); MIC [28]: 32 µg/mL (≈ 61.1 µM); MIC50 [22]: 64 µg/mL (≈ 122 µM); MIC90 [25]: 128 µg/mL (≈ 245 µM); MIC90 [26]: 0.06 µg/mL (≈ 0.115 µM); MIC [29]: 128 µg/mL (≈ 245 µM)
COC(=O)c1cc2cc3c(c(O)c2c(=O)o1)OC1(CC2=C(O1)C(=O)c1c(O)c(NCC#N)cc(O)c1C2=O)CC3O (centres undefined) | > 128 | 0.016 (≈ 0.0284 µM) | > 128 | > 128 | 0.13 (≈ 0.231 µM) | 0.13 (≈ 0.231 µM) | > 128 | 0.13 (≈ 0.231 µM) | 0.03 (≈ 0.0533 µM) | 0.5 (≈ 0.889 µM) | 0.13 (≈ 0.231 µM) | 0.13 (≈ 0.231 µM) | 2 (≈ 3.56 µM) | 0.13 (≈ 0.231 µM) | 0.13 (≈ 0.231 µM) | 0.06 (≈ 0.107 µM) | –
